Converted amounts (≈) assume the structure as drawn.
What was measured:
Plasmodium falciparum [1] = experiment: Antimalarial activity against Plasmodium falciparum D6; assay type: functional, organism-based
[2] = Selectivity index, ratio of IC50 for african green monkey (Cercopithecus aethiops) Vero cells to IC50 for Plasmodium falciparum D6; assay type: toxicity, cell-based; settings: read-out: Ratio IC50
Plasmodium falciparum [3] = experiment: Antimalarial activity against Plasmodium falciparum W2; assay type: functional, organism-based
[4] = Selectivity index, ratio of IC50 for african green monkey (Cercopithecus aethiops) Vero cells to IC50 for Plasmodium falciparum W2; assay type: toxicity, cell-based; settings: read-out: Ratio IC50
Vero = experiment: Cytotoxicity against african green monkey Vero cells; assay type: cell-based; settings: Chlorocebus sabaeus
Summary of the method: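 Cytotoxicity taken from the same HSV-1 plaque cultures: concentration causing half-maximal loss of uninfected Vero cells from the monolayer surrounding plaques.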

HFF [5] = experiment: Toxicity against HFF cells at 0.010 uM after 24 hrs by MTT assay relative to control; assay type: cell-based; settings: human, 0.01 µM
Summary of the method: (§1)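 Host-cell toxicity for HFF and L929 cells determined by MTT cell proliferation assay; expressed as percent of control.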

HFF [6] = experiment: Toxicity against HFF cells at 0.10 uM after 24 hrs by MTT assay relative to control; assay type: cell-based; settings: human, 0.1 µM; summary of the method: as §1
HFF [7] = experiment: Toxicity against HFF cells at 1 uM after 24 hrs by MTT assay relative to control; assay type: cell-based; settings: human; summary of the method: as §1
HFF [8] = experiment: Toxicity against HFF cells at 10 uM after 24 hrs by MTT assay relative to control; assay type: cell-based; settings: human; summary of the method: as §1
HFF [9] = experiment: Toxicity against HFF cells at 0.010 uM after 48 hrs by MTT assay relative to control; assay type: cell-based; settings: human, 0.01 µM; summary of the method: as §1
HFF [10] = experiment: Toxicity against HFF cells at 0.10 uM after 48 hrs by MTT assay relative to control; assay type: cell-based; settings: human, 0.1 µM; summary of the method: as §1
HFF [11] = experiment: Toxicity against HFF cells at 1 uM after 48 hrs by MTT assay relative to control; assay type: cell-based; settings: human; summary of the method: as §1
HFF [12] = experiment: Toxicity against HFF cells at 10 uM after 48 hrs by MTT assay relative to control; assay type: cell-based; settings: human; summary of the method: as §1
Toxoplasma gondii [13] = experiment: Antiparasitic activity against Toxoplasma gondii infected in HFF cells at 0.01 uM after 24 hrs by [3H]uracil incorporation assay relative to control; assay type: functional
Toxoplasma gondii [14] = experiment: Antiparasitic activity against Toxoplasma gondii infected in HFF cells at 0.1 uM after 24 hrs by [3H]uracil incorporation assay relative to control; assay type: functional
Toxoplasma gondii [15] = experiment: Antiparasitic activity against Toxoplasma gondii infected in HFF cells at 1 uM after 24 hrs by [3H]uracil incorporation assay relative to control; assay type: functional
Toxoplasma gondii [16] = experiment: Antiparasitic activity against Toxoplasma gondii infected in HFF cells at 10 uM after 24 hrs by [3H]uracil incorporation assay relative to control; assay type: functional
Toxoplasma gondii [17] = experiment: Antiparasitic activity against Toxoplasma gondii infected in HFF cells at 0.01 uM after 48 hrs by [3H]uracil incorporation assay relative to control; assay type: functional
Toxoplasma gondii [18] = experiment: Antiparasitic activity against Toxoplasma gondii infected in HFF cells at 0.1 uM after 48 hrs by [3H]uracil incorporation assay relative to control; assay type: functional
Toxoplasma gondii [19] = experiment: Antiparasitic activity against Toxoplasma gondii infected in HFF cells at 1 uM after 48 hrs by [3H]uracil incorporation assay relative to control; assay type: functional
Toxoplasma gondii [20] = experiment: Antiparasitic activity against Toxoplasma gondii infected in HFF cells at 10 uM after 48 hrs by [3H]uracil incorporation assay relative to control; assay type: functional
L929 [21] = experiment: Toxicity against mouse L929 cells at 0.010 uM after 24 hrs by MTT assay relative to control; assay type: cell-based; settings: l929, 24 h, 0.01 µM; summary of the method: as §1
L929 [22] = experiment: Toxicity against mouse L929 cells at 0.10 uM after 24 hrs by MTT assay relative to control; assay type: cell-based; settings: l929, 24 h, 0.1 µM; summary of the method: as §1
L929 [23] = experiment: Toxicity against mouse L929 cells at 1 uM after 24 hrs by MTT assay relative to control; assay type: cell-based; settings: l929, 24 h; summary of the method: as §1
L929 [24] = experiment: Toxicity against mouse L929 cells at 10 uM after 24 hrs by MTT assay relative to control; assay type: cell-based; settings: l929, 24 h; summary of the method: as §1
L929 [25] = experiment: Toxicity against mouse L929 cells at 0.010 uM after 48 hrs by MTT assay relative to control; assay type: cell-based; settings: l929, 48 h, 0.01 µM; summary of the method: as §1
L929 [26] = experiment: Toxicity against mouse L929 cells at 0.10 uM after 48 hrs by MTT assay relative to control; assay type: cell-based; settings: l929, 48 h, 0.1 µM; summary of the method: as §1
L929 [27] = experiment: Toxicity against mouse L929 cells at 1 uM after 48 hrs by MTT assay relative to control; assay type: cell-based; settings: l929, 48 h; summary of the method: as §1
L929 [28] = experiment: Toxicity against mouse L929 cells at 10 uM after 48 hrs by MTT assay relative to control; assay type: cell-based; settings: l929, 48 h; summary of the method: as §1
Toxoplasma gondii [29] = experiment: Antiparasitic activity against Toxoplasma gondii infected in mouse L929 cells at 0.01 uM after 24 hrs by [3H]uracil incorporation assay relative to control; assay type: functional
Toxoplasma gondii [30] = experiment: Antiparasitic activity against Toxoplasma gondii infected in mouse L929 cells at 0.1 uM after 24 hrs by [3H]uracil incorporation assay relative to control; assay type: functional
Toxoplasma gondii [31] = experiment: Antiparasitic activity against Toxoplasma gondii infected in mouse L929 cells at 1 uM after 24 hrs by [3H]uracil incorporation assay relative to control; assay type: functional
Toxoplasma gondii [32] = experiment: Antiparasitic activity against Toxoplasma gondii infected in mouse L929 cells at 10 uM after 24 hrs by [3H]uracil incorporation assay relative to control; assay type: functional
Toxoplasma gondii [33] = experiment: Antiparasitic activity against Toxoplasma gondii infected in mouse L929 cells at 0.01 uM after 48 hrs by [3H]uracil incorporation assay relative to control; assay type: functional
Toxoplasma gondii [34] = experiment: Antiparasitic activity against Toxoplasma gondii infected in mouse L929 cells at 0.1 uM after 48 hrs by [3H]uracil incorporation assay relative to control; assay type: functional
Toxoplasma gondii [35] = experiment: Antiparasitic activity against Toxoplasma gondii infected in mouse L929 cells at 1 uM after 48 hrs by [3H]uracil incorporation assay relative to control; assay type: functional
Toxoplasma gondii [36] = experiment: Antiparasitic activity against Toxoplasma gondii infected in mouse L929 cells at 10 uM after 48 hrs by [3H]uracil incorporation assay relative to control; assay type: functional
Human alphaherpesvirus 1 = experiment: Antiviral activity against HSV1 infected african green monkey Vero cells assessed as inhibition of viral-induced cytopathic effect; assay type: functional; settings: Human alphaherpesvirus 1, Vero; read-out: ED50 (the source's name)
Summary of the method: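 Simplified plaque reduction assay: serial dilutions of test compounds with herpes simplex type 1 virus in Vero African green monkey kidney cell cultures in 96-well trays.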

Plasmodium falciparum [37] = experiment: Antimalarial activity against Plasmodium falciparum D6 at 80 ug/mL; assay type: functional, organism-based
Plasmodium falciparum [38] = experiment: Antimalarial activity against Plasmodium falciparum W2 at 80 ug/mL; assay type: functional, organism-based

| Compound | IC50 (Plasmodium falciparum [1]) | selectivity ratio [2] | IC50 (Plasmodium falciparum [3]) | selectivity ratio [4] | IC50 (Vero) | Activity (HFF [5]) | Activity (HFF [6]) | Activity (HFF [7]) | Activity (HFF [8]) | Activity (HFF [9]) | Activity (HFF [10]) | Activity (HFF [11]) | Activity (HFF [12]) | Activity (Toxoplasma gondii [13]) | Activity (Toxoplasma gondii [14]) | Activity (Toxoplasma gondii [15]) | Activity (Toxoplasma gondii [16]) | Activity (Toxoplasma gondii [17]) | Activity (Toxoplasma gondii [18]) | Activity (Toxoplasma gondii [19]) | other results |
| --- | --- | --- | --- | --- | --- | --- | --- | --- | --- | --- | --- | --- | --- | --- | --- | --- | --- | --- | --- | --- | --- |
| C=C1CCC[C@@H]2[C@@H](CC[C@@]3(C)CC[C@H]([C@H](C)C(=O)O)OO3)[C@H](C)CC[C@@]12C [SIGMOSCEPTRELLIN B] | 1.2 µg/mL (≈ 3.17 µM) | > 2.7 | 3.4 µg/mL (≈ 8.98 µM) | > 1 | 2.5 µg/mL (≈ 6.6 µM) | 0% | 0% | 86.81% | 87.41% | 0% | 5.56% | 64.37% | 94.65% | 0% | 84.72% | 96.49% | 94.91% | 37.57% | 98.32% | 100% | Activity (Toxoplasma gondii [20]): 100%; Activity (L929 [21]): 0%; Activity (L929 [22]): 0%; Activity (L929 [23]): 60.48%; Activity (L929 [24]): 92.96%; Activity (L929 [25]): 0%; Activity (L929 [26]): 0%; Activity (L929 [27]): 91.21%; Activity (L929 [28]): 91.05%; Activity (Toxoplasma gondii [29]): 0%; Activity (Toxoplasma gondii [30]): 18.61%; Activity (Toxoplasma gondii [31]): 91.88%; Activity (Toxoplasma gondii [32]): 96.62%; Activity (Toxoplasma gondii [33]): 24.15%; Activity (Toxoplasma gondii [34]): 35.17%; Activity (Toxoplasma gondii [35]): 98.82%; Activity (Toxoplasma gondii [36]): 100% |
| CC1=C(CC/C(C)=C/CC[C@@]2(C)CC[C@@H]([C@@H](C)C(=O)O)OO2)C(C)(C)CCC1 [MUQUBILIN] | 2.9 µg/mL (≈ 7.39 µM) | > 1.6 | > 4.76 µg/mL | > 1 | 30 µg/mL (≈ 76.4 µM) | 0% | 7.15% | 86.15% | 85.85% | 0% | 0.94% | 85.93% | 84.73% | 3.16% | 84% | 86.18% | 91.72% | 0% | 62.88% | 87.94% | EC50 (Human alphaherpesvirus 1): 7.5 µg/mL (≈ 19.1 µM); Activity (Toxoplasma gondii [20]): 100%; Activity (L929 [21]): 0%; Activity (L929 [22]): 0%; Activity (L929 [23]): 66.3%; Activity (L929 [24]): 93%; Activity (L929 [25]): 0%; Activity (L929 [26]): 0%; Activity (L929 [27]): 83.36%; Activity (L929 [28]): 94.9%; Activity (Toxoplasma gondii [29]): 33.85%; Activity (Toxoplasma gondii [30]): 58.35%; Activity (Toxoplasma gondii [31]): 84.03%; Activity (Toxoplasma gondii [32]): 87.84%; Activity (Toxoplasma gondii [33]): 0%; Activity (Toxoplasma gondii [34]): 46.3%; Activity (Toxoplasma gondii [35]): 96.77%; Activity (Toxoplasma gondii [36]): 100% |
| C=C1CCC[C@H]2[C@](C)(CC[C@]3(C)CC[C@H]([C@@H](C)C(=O)O)OO3)[C@@H](C)CC[C@]12C [SIGMOSCEPTRELLIN A] | 0.47 µg/mL (≈ 1.2 µM) | – | 0.42 µg/mL (≈ 1.07 µM) | – | – | – | – | – | – | – | – | – | – | – | – | – | – | – | – | – | – |
| CC(=O)CCCC(C)(C)C(=O)CC/C(C)=C/CC[C@@]1(C)CC[C@H]([C@H](C)C(=O)O)OO1 [AIKUPIKOXIDE A] | – | – | – | – | 60 µg/mL (≈ 141 µM) | – | – | – | – | – | – | – | – | – | – | – | – | – | – | – | EC50 (Human alphaherpesvirus 1): 30 µg/mL (≈ 70.7 µM); IC50 (Plasmodium falciparum [37]): Not Active; IC50 (Plasmodium falciparum [38]): Not Active |
